From ChEMBL document CHEMBL1126086, “Structure-activity studies of potassium channel opening in pinacidil-type cyanoguanidines, nitroethenediamines, thioureas, and ureas” (J Med Chem, 1992) come the findings set out here.

As a reminder, the IC50 is the concentration that gives 50% inhibition. Read a high IC50 as weaker potency in that assay.

Molecules are shown by their SMILES. Bounds are passed on as bounds.

A short description of data set [1]: Ionisation constant (pKa1) due to protonation of the pyridyl ring. The format is physicochemical. The settings on record: read-out: pKa1.
Data set [2] in a line: Ionisation constant (pKa2) due to […]. The format is physicochemical. The settings on record: read-out: pKa2.
For data set [3], the species on record is Rattus norvegicus. The experiment in a line: Concentration required to cause 15% increase in [86Rb+] efflux from rat portal vein. The format is functional. In outline:
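Rat portal vein, opened lengthwise, tension 500 mg, equilibrated 30 min in HEPES-buffered PSS (95% O2/5% CO2, 32 °C, pH 7.4), then loaded 80 min with 86RbCl (5 µCi/mL). Perfusate collected every 2 min; rate constant k from released vs. remaining tissue activity. Drug effect = peak k during application vs. basal k (6–10 min prior), as Δk %; n = 4–6.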

The species entered for data set [4] is Rattus norvegicus. The experiment in a line: Concentration required to cause 50% inhibition of spontaneous activity in rat portal vein. The format is functional. The note with it: for IC50: Rattus norvegicus.
Data set [5] can be described thus: Ionisation constant (pKa2).

Regarding `CCC(C)(C)/N=C(\NC#N)Nc1cccnc1`, the pKa in data set [1] came to 2.61; in data set [2] it was 12.2. The compound also displayed a pEC15 in data set [3] of 7.4. The same compound showed an IC50 in data set [4] of 2 nM.

In the case of `C[C@@H](/N=C(/S)Nc1ccncc1)C(C)(C)C.Cl`, the pEC15 in data set [3] was found to be 4.

As to `C[C@H](/N=C(/S)Nc1ccncc1)C(C)(C)C.Cl`, the results for the pKa in data set [1] and in data set [2] were 4.89 and 13, respectively. The pEC15 in data set [3] is given as 4. Further, in data set [4], the IC50 was 316 nM.

Consider `C[C@@H](/N=C(/NC#N)Nc1cccnc1)C(C)(C)C`, for which the “Log IC50” value in data set [4] is reported as -7.

The compound `COc1cncc(N/C(=C/[N+](=O)[O-])N[C@H](C)C(C)(C)C)c1` displayed a pEC15 in data set [3] of 4. In data set [4], this compound showed an IC50 of 1580 nM.

As for `C[C@@H](N/C(=C\[N+](=O)[O-])Nc1cccnc1)C(C)(C)C`, the pEC15 in data set [3] was 3.8. Moreover, the “Log IC50” value in data set [4] is listed as -6.

With `COc1cncc(N/C(=C/[N+](=O)[O-])N[C@@H](C)C(C)(C)C)c1`, the pKa in data set [1] amounted to 1.86; in data set [2] it was 6.5. For the same compound, the pEC15 in data set [3] was 6.5. The compound further showed an IC50 in data set [4] of 15.8 nM.

For the compound `C[C@H](N/C(=N/c1ccncc1)NC#N)C(C)(C)C`, the pEC15 in data set [3] came to 4.4. Further, in data set [4], the midpoint of inhibition, the IC50, lay at 776 nM.

As for `CC1(C)CSC(Nc2cccnc2)=N1`, the concentration for half-maximal inhibition (IC50) in data set [4] was 31600 nM.

In the case of `CC(C)(C)CN/C(=C\[N+](=O)[O-])Nc1cccnc1`, the pEC15 in data set [3] was determined as 4. In data set [4], this compound showed an IC50 of 1000 nM. Besides, in data set [5], the pKa2 was determined as 8.86.

In the case of `CC(C)N/C(=C\[N+](=O)[O-])Nc1cccnc1`, the pEC15 in data set [3] is under 3.5. The compound further gave a concentration for half-maximal inhibition (IC50) in data set [4] of 31600 nM.

Turning to `CC1(C)CN=C(Nc2cccnc2)N1`, the pKa in data set [2] was 8.2. Further, the IC50 in data set [4] is over 10000 nM.

As for `CC(C)(C)C1CSC(Nc2cccnc2)=N1` (centres undefined), the pKa in data set [1] is 3.89. In addition, the IC50 in data set [4] was 20000 nM.

Regarding `CC(C)(C)/N=C(\Cc1cccnc1)NC#N`, the pKa is 2.71 in data set [1] and over 14 in data set [2]. The compound also gave a pEC15 in data set [3] of 3.5. The same compound gave an IC50 in data set [4] of 5010 nM.

Regarding `C[C@@H](N/C(=N/c1ccncc1)NC#N)C(C)(C)C`, the pEC15 in data set [3] was found to be 5.9. In data set [4], this compound showed a half-inhibitory concentration (IC50) of 33.9 nM.

For `CC(N/C(=C\[N+](=O)[O-])Nc1cccc(C#N)c1)C(C)(C)C` (centres undefined), the pKa in data set [2] worked out at 8.88. For the same compound, in data set [3], the pEC15 stood at 4. Further, in data set [4], the IC50 is 316 nM.

For `CC(C)(C)CNC(=O)Nc1ccncc1.Cl`, the pKa is 5.46 in data set [1] and over 14 in data set [2]. This compound returned a pEC15 in data set [3] of 3.3. Half-maximal inhibition in data set [4] (IC50) was put at 3160 nM.

For `CC(N/C(=C\[N+](=O)[O-])Nc1cccnc1)C(C)(C)C` (centres undefined), the pKa in data set [1] was 2.28; in data set [2] it was 9.03. This compound registered a pEC15 in data set [3] of 5.5. 31.6 nM corresponded to half-maximal inhibition in data set [4] (IC50).

For the compound `CC(C)(C)C/N=C(/S)Nc1cccnc1`, the pKa in data set [1] was 3.08; in data set [2], 13.1. For the same compound, in data set [3], the pEC15 was 5. The compound further gave an IC50 in data set [4] of 200 nM.

On to `CC(C)(C)c1csc(Nc2cccnc2)n1`, for which the pKa in data set [1] is 3.57. The compound further had an IC50 in data set [4] of 1000 nM.

Consider `CC(C)(C)C1CN=C(Nc2cccnc2)N1` (centres undefined), for which the pKa worked out at 2.03 in data set [1] and 8.1 in data set [2]. In data set [4], this compound had an IC50 of 3160 nM.

In turn, `CC(C)(C)/N=C(/NC#N)Nc1cccnc1` showed a pEC15 in data set [3] of 6.1. Also, the IC50 in data set [4] was 12.6 nM.

Consider `CC(C)(C)CN/C(=C\[N+](=O)[O-])Nc1ccncc1`, for which the pEC15 in data set [3] is under 3.5. This compound also had a half-inhibitory concentration (IC50) in data set [4] of 10000 nM.

For the compound `CC(/N=C(/NC#N)Nc1cccnc1)C(C)(C)C` (centres undefined), the results for the pKa in data set [1] and in data set [2] were 2.7 and 12, respectively. This compound came in with a pEC15 in data set [3] of 6.3.

The compound `CCC(C)(C)/N=C(/S)Nc1cccnc1` displayed a pEC15 in data set [3] of 5.2. Further, in data set [4], half-maximal inhibition (IC50) was put at 200 nM.

In the case of `CC(/N=C(/S)Nc1cccnc1)C(C)(C)C` (centres undefined), the pKa in data set [1] was found to be 2.97; in data set [2], 13.2. Besides, the pEC15 in data set [3] was determined as 5.7. The compound also had an IC50 in data set [4] of 50.1 nM.

For `CC(C)(C)CNC(=O)Nc1cccnc1`, the results for the pKa in data set [1] and in data set [2] were 3.74 and over 14, respectively. Further, the pEC15 in data set [3] was found to be 4. This compound also had an IC50 in data set [4] of 2000 nM.

In data set [3], `CC(C)(C)C(CO)/N=C(/S)Nc1cccnc1` (centres undefined) yielded a pEC15 of under 3.5. In data set [4], inhibition was half-maximal at 3160 nM (IC50).

On to `CC(C)(C)C/C(=N/c1cccnc1)NC#N`, for which the pKa in data set [1] was found to be 2.23; in data set [2] it was 11.3. Further, in data set [3], the pEC15 was 4.3.

In data set [3], `CC(C)(C)CN/C(=C\[N+](=O)[O-])NCc1cccnc1` had a pEC15 of under 3.5. In data set [4], this compound showed an IC50 of 20000 nM.

`CCC(C)N1CCN=C1Nc1cccnc1` (centres undefined) gave a pEC15 in data set [3] of under 3. In addition, the half-inhibitory concentration (IC50) in data set [4] was 100000 nM.

In data set [3], `CC(C)(C)CCN/C(=C\[N+](=O)[O-])Nc1cccnc1` gave a pEC15 of 3.5. In data set [4], this compound had an IC50 of 2000 nM.

Consider `CC(C)(C)C/N=C(/NC#N)Nc1cccnc1`, for which the pKa in data set [1] came out at 2.83; in data set [2], 11.8. The pEC15 in data set [3] was 5.5. The compound further gave an IC50 in data set [4] of 100 nM.

In turn, `CC(N/C(=C\[N+](=O)[O-])Nc1ccncc1)C(C)(C)C` (centres undefined) gave a pEC15 in data set [3] of 3.3. The compound further gave an IC50 in data set [4] of 1000 nM.

In data set [3], `O=[N+]([O-])/C=C(/Nc1cccnc1)NC1CCCCC1` yielded a pEC15 of 3.5. The compound further had an IC50 in data set [4] of 3160 nM.

As to `CC(/N=C(/NC#N)Nc1cccnc1)C(C)(C)C` (single isomer, unassigned), the “Log IC50” value in data set [4] is given as -5.2.

`CC(N/C(=C\[N+](=O)[O-])Nc1cccnc1)C(C)(C)C` (single isomer, unassigned) registered a pEC15 in data set [3] of 5.8. Further, the “Log IC50” value in data set [4] is recorded as -8.

As to `CC(N/C(=N\C#N)Nc1ccncc1)C(C)(C)C` (centres undefined) [PINACIDIL ANHYDROUS], the values for the pKa in data set [1] and in data set [2] were 4.81 and 11.3, respectively. Also, the pEC15 in data set [3] worked out at 5.7. This compound showed an IC50 in data set [4] of 63.1 nM.
